Assay results reported in ChEMBL document CHEMBL1772940, “Design and synthesis of potent and selective aldose reductase inhibitors based on pyridylthiadiazine scaffold” (Eur J Med Chem, 2011).

How the values were obtained:
[1] = target: Aldo-keto reductase family 1 member B1 (Rattus norvegicus, UniProt P07943); assay: Inhibition of Wistar rat lens aldose reductase 2 by spectrophotometric analysis
Summary of the method: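 Partially purified lens enzyme (homogenized in cold water, centrifuged 30 min at 0–4 °C, ammonium sulfate 40/50/75% cuts). Mix without DL-glyceraldehyde was preincubated 10 min at 32 °C; the NADPH drop was read at 340 nm at 32 °C in pH 6.2 phosphate, with the substrate-free rate subtracted. At least four concentrations (10^-4–10^-8 M), triplicate; IC50 from log concentration-response regression.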

[2] = test system: Aldehyde reductase AKR1A1 (Rattus norvegicus); assay: Inhibition of Wistar rat kidney aldehyde reductase at 50 uM by spectrophotometric analysis

Row | IC50 [1] [nM] | inhibition [2] [%] | Structure (SMILES)
1 | 44 | 36.6 | O=C(O)CN1CN(Cc2ccc(Br)cc2F)S(=O)(=O)c2cc(Cl)cnc21
2 | 69 | 44.9 | O=C(O)CN1CN(Cc2ccc(Br)cc2F)S(=O)(=O)c2cc(Br)cnc21
3 | 66 | 44.2 | O=C(O)CN1CN(Cc2cc(F)c(F)cc2F)S(=O)(=O)c2cc(Br)cnc21
4 | 127 | 24.6 | Cc1cnc2c(c1)S(=O)(=O)N(Cc1ccc(Br)cc1F)CN2CC(=O)O
5 | 98 | 31.5 | O=C(O)CN1CN(Cc2cccc([N+](=O)[O-])c2)S(=O)(=O)c2cc(Br)cnc21

Second part, the compound before the results:

Row | Structure (SMILES) | IC50 [1] [nM] | inhibition [2] [%]
6 | COc1ccc(CN2CN(CC(=O)O)c3ncc(Br)cc3S2(=O)=O)cc1 | 11300 | 27.9
7 | O=C(O)CN1CN(Cc2ccc(C(F)(F)F)cc2)S(=O)(=O)c2cc(Cl)cnc21 | 1010 | 42.3
8 | O=C(O)CN1CN(Cc2cccc([N+](=O)[O-])c2)S(=O)(=O)c2cc(Cl)cnc21 | 93 | 40.2
9 | Cc1cnc2c(c1)S(=O)(=O)N(Cc1cccc([N+](=O)[O-])c1)CN2CC(=O)O | 143 | 23.2
10 | O=C(O)CN1CN(Cc2ccc(C(F)(F)F)cc2)S(=O)(=O)c2cc(Br)cnc21 | 965 | 43.3
11 | O=C(O)CN1CN(Cc2cc(F)c(F)cc2F)S(=O)(=O)c2cc(Cl)cnc21 | 38 | 36.5
12 | Cc1cnc2c(c1)S(=O)(=O)N(Cc1cc(F)c(F)cc1F)CN2CC(=O)O | 84 | 35.4
13 | COc1ccc(CN2CN(CC(=O)O)c3ncc(C)cc3S2(=O)=O)cc1 | 6270 | 17.7
14 | COc1ccc(CN2CN(CC(=O)O)c3ncc(Cl)cc3S2(=O)=O)cc1 | 6540 | 32.3
15 | Cc1cnc2c(c1)S(=O)(=O)N(Cc1ccc(C(F)(F)F)cc1)CN2CC(=O)O | 1000 | 20.5
